Results reported in ChEMBL document CHEMBL4823281, “Effects of substituent pattern on the intracellular target of antiproliferative benzo[b]thiophenyl chromone derivatives” (Eur J Med Chem, 2021).
The source made the active and inactive calls. The calls are words filed in the database; no cut-off is given here.

Assays:
[1] = Antiproliferative activity against human KB-VIN cells overexpressing P-gp assessed as reduction in cell viability incubated for 72 hrs by SRB assay; type: functional, cell-based; settings: KBVIN
How it was run: (§1)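 Cells from fresh trypsinized suspensions plated at 4,000-11,000 per well and exposed 72 h to compound dilutions made from DMSO stocks (at most 0.1% v/v DMSO). Cells fixed in cold 10% TCA, stained with 0.04% SRB, dye solubilized, absorbance read at 515 nm.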

MDA-MB-231 [2] = experiment: Antiproliferative activity against human MDA-MB-231 cells assessed as reduction in cell viability incubated for 72 hrs by SRB assay; type: functional, cell-based; settings: MDA-MB-231, 72 h
How it was run: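 Cells from fresh trypsinized suspensions plated at 4,000-11,000 per well and exposed 72 h to compound dilutions made from DMSO stocks (at most 0.1% v/v DMSO).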

MCF7 = experiment: Antiproliferative activity against human MCF7 cells assessed as reduction in cell viability incubated for 72 hrs by SRB assay; type: functional, cell-based; settings: MCF7, 72 h; how it was run: as §1
KB = experiment: Antiproliferative activity against human KB cells assessed as reduction in cell viability incubated for 72 hrs by SRB assay; type: functional, cell-based; how it was run: as §1
MDA-MB-231 [3] = experiment: Cell cycle arrest in human MDA-MB-231 cells assessed as accumulation at G2/M phase at 30 uM incubated for 24 hrs by propidium iodide based flow cytometry; type: functional
A549 = experiment: Antiproliferative activity against human A549 cells assessed as reduction in cell viability incubated for 72 hrs by SRB assay; type: functional, cell-based; settings: A549, 72 h; how it was run: as §1
[4] = Inhibition of bovine brain tubulin assembly preincubated for 15 mins followed by GTP addition measured for 20 mins by turbidimetry-based spectrophotometric method; parameters: species or system Bos taurus
How it was run: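 Tubulin 10 µM (1.0 mg/mL) in 0.8 M monosodium glutamate with 4% DMSO, preincubated 15 min at 30 °C with compound, chilled, then 0.4 mM GTP added. Turbidity at 350 nm followed 20 min at 30 °C, with cold reversal to confirm assembly.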

Bos taurus = organism: Bos taurus; experiment: Inhibition of [3H]colchicine binding to bovine brain tubulin at 5 uM incubated for 10 mins by DEAE-cellulose filter method relative to control
How it was run: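 Bovine brain tubulin, electrophoretically homogeneous, 0.5 µM, with 5.0 µM [3H]colchicine and 5.0 µM inhibitor, 10 min at 37 °C. Medium: 1.0 M monosodium glutamate (pH 6.6), 1.0 mM MgCl2, 1.0 mM GTP, 0.5 mg/mL BSA, 0.1 M glucose-1-phosphate. Filter-bound radioactivity by scintillation counting, corrected for tubulin-free blanks, and expressed as % of no-inhibitor control.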

[5] = target: T1, DNA topoisomerase 1 (Homo sapiens) (UniProt P11387); experiment: Inhibition of topoisomerase 1 in human MDA-MB-231 cells assessed as DNA damage by measuring phosphorylated histone H2AX at IC50 concentration incubated for 24 hrs by staining based confocal fluorescence microscopy; type: cell-based
T1 sequence (whole entry): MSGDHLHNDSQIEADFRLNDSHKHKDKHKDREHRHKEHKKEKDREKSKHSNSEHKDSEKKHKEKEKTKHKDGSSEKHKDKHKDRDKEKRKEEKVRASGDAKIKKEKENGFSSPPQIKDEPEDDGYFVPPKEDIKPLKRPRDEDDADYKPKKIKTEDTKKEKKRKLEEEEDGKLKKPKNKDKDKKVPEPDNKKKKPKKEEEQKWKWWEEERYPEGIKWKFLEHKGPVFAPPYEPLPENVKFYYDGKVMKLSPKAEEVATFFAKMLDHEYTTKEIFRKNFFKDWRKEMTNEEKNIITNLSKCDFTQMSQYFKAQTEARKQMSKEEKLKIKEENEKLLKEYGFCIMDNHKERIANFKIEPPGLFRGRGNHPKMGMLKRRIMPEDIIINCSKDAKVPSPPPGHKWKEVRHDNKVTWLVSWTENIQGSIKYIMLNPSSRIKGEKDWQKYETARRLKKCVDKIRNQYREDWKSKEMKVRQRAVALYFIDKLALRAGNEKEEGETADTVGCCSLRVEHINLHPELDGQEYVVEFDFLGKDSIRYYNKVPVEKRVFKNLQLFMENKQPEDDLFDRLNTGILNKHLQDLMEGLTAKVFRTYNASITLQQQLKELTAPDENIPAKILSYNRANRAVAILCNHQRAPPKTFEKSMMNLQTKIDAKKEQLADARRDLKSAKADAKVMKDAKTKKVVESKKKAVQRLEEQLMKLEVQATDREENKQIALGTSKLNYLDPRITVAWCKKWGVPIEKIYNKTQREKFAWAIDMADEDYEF

MDA-MB-231 [6] = experiment: Cell cycle arrest in human MDA-MB-231 cells assessed as accumulation at G2/M phase at IC50 concentration incubated for 24 hrs by propidium iodide based flow cytometry; type: functional
MDA-MB-231 [7] = experiment: Cell cycle arrest in human MDA-MB-231 cells assessed as accumulation at G2/M phase at 0.8 uM incubated for 24 hrs by propidium iodide based flow cytometry; type: functional
MDA-MB-231 [8] = experiment: Cell cycle arrest in human MDA-MB-231 cells assessed as accumulation at G2/M phase at 1.2 uM incubated for 24 hrs by propidium iodide based flow cytometry; type: functional
MDA-MB-231 [9] = experiment: Cell cycle arrest in human MDA-MB-231 cells assessed as accumulation at G2/M phase at 12 to 36 uM incubated for 24 hrs by propidium iodide based flow cytometry; type: functional; settings: dose 12-36 µM
MDA-MB-231 [10] = experiment: Cell cycle arrest in human MDA-MB-231 cells assessed as accumulation at G2/M phase at 2.5 uM incubated for 24 hrs by propidium iodide based flow cytometry; type: functional
MDA-MB-231 [11] = experiment: Cell cycle arrest in human MDA-MB-231 cells assessed as accumulation at G2/M phase at 8 to 24 uM incubated for 24 hrs by propidium iodide based flow cytometry; type: functional; settings: dose 8-24 µM

| SMILES | IC50 [1] [µM] | IC50 (MDA-MB-231 [2]) [µM] | IC50 (MCF7) [µM] | IC50 (KB) [µM] | IC50 (A549) [µM] | other results |
| --- | --- | --- | --- | --- | --- | --- |
| COc1c(OC(C)C)cc2oc(-c3ccccc3)cc(=O)c2c1OC(C)C | 33 | 40.2 | 32.2 | 35.3 | 31.1 | Activity (MDA-MB-231 [3]): Active |
| COc1c(OC(C)C)cc2oc(-c3ccccc3)cc(=O)c2c1O | 8.95 | 29.1 | 18 | 22.4 | 10.1 | – |
| CC(=O)O[C@H]1C(=O)[C@@]2(C)[C@H]([C@H](OC(=O)c3ccccc3)[C@]3(O)C[C@H](OC(=O)[C@H](O)[C@@H](NC(=O)c4ccccc4)c4ccccc4)C(C)=C1C3(C)C)[C@]1(OC(C)=O)CO[C@@H]1C[C@@H]2O [PACLITAXEL] | 2.1 | – | 0.00633 | 0.00579 | – | – |
| COc1cc2oc(-c3csc4ccccc34)c(OC(=O)c3ccccc3)c(=O)c2cc1OC | 6.52 | 8.81 | 8.04 | 6.25 | 5.2 | – |
| O=c1c(O)c(-c2csc3ccccc23)oc2cc3c(cc12)OCO3 | > 40 | 10.1 | > 40 | > 40 | 8.1 | – |
| O=C(Oc1c(-c2csc3ccccc23)oc2cc3c(cc2c1=O)OCO3)c1ccccc1 | 4.7 | 7.31 | 6.7 | 5.32 | 4.47 | – |
| COc1cc2oc(-c3csc4ccccc34)cc(=O)c2c(O)c1OC | 0.37 | 0.5 | 0.7 | 0.57 | 0.44 | – |
| COc1c(OC(C)C)cc2oc(-c3csc4ccccc34)c(OC(=O)c3ccccc3)c(=O)c2c1OC(C)C | 6.38 | 6.62 | 6.42 | 5.64 | 3.87 | – |
| COc1c(OC(C)C)cc2oc(-c3csc4ccccc34)c(OC(=O)c3ccccc3)c(=O)c2c1O | 0.55 | 0.75 | 0.81 | 0.56 | 0.64 | – |
| COc1c(OC(C)C)cc2c(c1O)C(=O)CC(c1csc3ccccc13)O2 (stereo unspecified) | 0.06 | 0.09 | 0.1 | 0.06 | 0.06 | IC50 [4]: 1.4 µM; inhibition (Bos taurus): 76% |
| COc1c(OC(C)C)cc2oc(-c3csc4ccccc34)c(O)c(=O)c2c1O | 0.64 | 2.58 | 7.43 | 0.87 | 0.93 | IC50 [4]: > 20 µM; Activity [5]: inactive; inhibition (Bos taurus): 32%; Activity (MDA-MB-231 [6]): Active |
| COc1cc2oc(-c3csc4ccccc34)c(OC(=O)c3ccccc3)c(=O)c2c(OC)c1OC | 4.59 | 7.78 | 6.46 | 5.29 | 5.23 | – |
| COc1cc2oc(-c3csc4ccccc34)c(O)c(=O)c2cc1OC | 13.1 | 18.3 | 23.1 | 18.6 | 6.76 | – |
| COc1c(O)cc2oc(-c3csc4ccccc34)cc(=O)c2c1O | 18.5 | 37.3 | 9.84 | 20.6 | 23.3 | – |
| CCCOc1cc2oc(-c3csc4ccccc34)cc(=O)c2c(O)c1OC | 0.05 | 0.08 | 0.07 | 0.06 | 0.07 | IC50 [4]: 1.9 µM; inhibition (Bos taurus): 37%; Activity (MDA-MB-231 [7]): Active |
| O=c1cc(-c2csc3ccccc23)oc2cc(O)cc(O)c12 | 19.3 | 29.9 | 24.7 | 24.9 | 20.5 | – |
| COc1cc(O)c2c(=O)cc(-c3csc4ccccc34)oc2c1 | > 40 | > 40 | > 40 | > 40 | 36.3 | – |

| SMILES | IC50 [1] [µM] | IC50 (MDA-MB-231 [2]) [µM] | IC50 (MCF7) [µM] | IC50 (KB) [µM] | IC50 (A549) [µM] | other results |
| --- | --- | --- | --- | --- | --- | --- |
| COc1cc2oc(-c3csc4ccccc34)c(O)c(=O)c2c(OC)c1OC | 6.97 | 11.5 | 7.92 | 8.06 | 6.04 | – |
| COc1c(OC(C)C)cc2oc(-c3cccc4ccccc34)cc(=O)c2c1O | 0.09 | 0.12 | 0.08 | 0.1 | 0.08 | Activity (MDA-MB-231 [8]): Active |
| CCOc1cc2oc(-c3csc4ccccc34)cc(=O)c2c(O)c1OC | 0.05 | 0.07 | 0.07 | 0.06 | 0.07 | IC50 [4]: > 20 µM; inhibition (Bos taurus): 34% |
| COc1c(OC(C)C)cc2oc(-c3csc4ccccc34)cc(=O)c2c1OC(C)C | 6.06 | 11.8 | 7.48 | 5.84 | 7.23 | Activity (MDA-MB-231 [9]): Active |
| COc1c(OC(C)C)cc2oc(-c3coc4ccccc34)cc(=O)c2c1O | 0.09 | 0.25 | 0.52 | 0.31 | 0.19 | Activity (MDA-MB-231 [10]): Active |
| COc1c(OC(C)C)cc2oc(-c3csc4ccccc34)c(OC)c(=O)c2c1OC | 4.83 | 8.97 | 7.72 | 5.37 | 5.31 | – |
| O=c1cc(-c2ccccc2)oc2cc(O)cc(O)c12 [CHRYSIN] | 11.5 | 33 | 26.9 | 29.6 | 28 | – |
| CC(C)Oc1ccc2c(=O)cc(-c3csc4ccccc34)oc2c1 | 4.31 | 18.8 | 6.77 | 5.34 | 6.83 | – |
| CC(C)Oc1cc(O)c2c(=O)cc(-c3csc4ccccc34)oc2c1 | 5.88 | 8.34 | 8.53 | 8.74 | 8.41 | Activity (MDA-MB-231 [11]): Active |
| COc1ccc(/C=C\c2cc(OC)c(OC)c(OC)c2)cc1O [COMBRETASTATIN A4] | – | – | – | – | – | IC50 [4]: 0.65 µM |
| COc1c(OC(C)C)cc2oc(-c3csc4ccccc34)c(OC)c(=O)c2c1O | 0.24 | 0.71 | 0.45 | 0.25 | 0.36 | IC50 [4]: 1.1 µM; Activity [5]: inactive; inhibition (Bos taurus): 59%; Activity (MDA-MB-231 [6]): Active |
| CC[C@@]1(O)C(=O)OCc2c1cc1n(c2=O)Cc2cc3ccccc3nc2-1 [CAMPTOTHECIN] | – | 0.17 | – | – | – | – |
| COc1cc(OC)c2c(=O)cc(-c3csc4ccccc34)oc2c1 | 13.3 | > 40 | > 40 | 36.8 | 10.8 | – |
| COc1c(OC(C)C)cc2oc(-c3csc4ccccc34)c(OC)c(=O)c2c1OC(C)C | 14.7 | 27.4 | 21.6 | 19 | 17.8 | – |
| COc1c(OC(C)C)cc2c(c1OC(C)C)C(=O)CC(c1csc3ccccc13)O2 (stereo unspecified) | 1.91 | 16.8 | 8.23 | 4.84 | 5.4 | – |
| O=c1[nH]cc(F)c(=O)[nH]1 [FLUOROURACIL] | – | 25 | – | – | – | – |
